From PubChem BioAssay AID463146 (The Scripps Research Institute Molecular Screening Center, 2010)

Molecular target: Protein phosphatase methylesterase 1 (Homo sapiens) (UniProt Q9Y570)
Assay: PME-1 inhibition in proteomic lysates, late-stage follow-up, cell lysate, gel ABPP, fluorescence, HeLa, MDA-MB-231 (AID 463146)
Settings: HeLa/MDA-MB-231 lysate, FP-Rh gel ABPP fluorescence, at 10 µM (top of the series)
Summary of the method: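 System: human PME-1 in HeLa or MDA-MB-231 soluble proteome lysate; Amount: lysate protein 1 mg/mL; Medium: DPBS as proteome buffer; Reagent: FP-Rh probe at 1 µM; Detection: SDS-PAGE separation with in-gel fluorescence scanning of probe labeling; Schedule: 30 min compound at 25 °C, 20 min probe.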

Sequence of Protein phosphatase methylesterase 1 (Homo sapiens) (Q9Y570 whole entry, looked up): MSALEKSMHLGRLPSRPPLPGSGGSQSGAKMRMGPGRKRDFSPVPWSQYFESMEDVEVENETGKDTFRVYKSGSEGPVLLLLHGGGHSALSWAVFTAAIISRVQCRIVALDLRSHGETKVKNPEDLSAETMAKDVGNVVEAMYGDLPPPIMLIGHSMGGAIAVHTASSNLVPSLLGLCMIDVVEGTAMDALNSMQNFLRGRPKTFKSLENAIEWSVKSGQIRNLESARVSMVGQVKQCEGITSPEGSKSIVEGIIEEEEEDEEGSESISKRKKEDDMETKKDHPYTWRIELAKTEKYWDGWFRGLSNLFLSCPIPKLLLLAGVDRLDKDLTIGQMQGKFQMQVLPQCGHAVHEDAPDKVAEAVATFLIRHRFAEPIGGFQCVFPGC

| inhibition (HeLa Lysate) [%] | inhibition (MDA-MB-231 Lysate) [%] | SMILES |
| --- | --- | --- |
| 100 | 100 | COC(=O)N1C(=O)[C@](c2ccccc2)(C2CCCCC2)N1C(=O)OC |
| 100 | 100 | COC(=O)N1C(=O)[C@](c2ccccc2)(C2CCCC2)N1C(=O)OC |
| 100 |  | COC(=O)N1C(=O)[C@@](c2ccccc2)(C2CCCC2)N1C(=O)OC |
| 100 |  | COC(=O)N1C(=O)[C@@](c2ccccc2)(C2CCCCC2)N1C(=O)OC |
